These results are taken from ChEMBL document CHEMBL1649516, “Pyrazolopyrimidinediones are selective agents for Helicobacter pylori that suppress growth through inhibition of glutamate racemase (MurI)” (2009).

In experiment [1] the test system is Helicobacter pylori. The experiment can be described thus: Antibacterial activity against Helicobacter pylori SS1 by CLSI M100-S13 method. Format: functional. Put shortly: (§1)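 MICs for H. pylori, C. coli and C. jejuni were determined by a previously described susceptibility method. Compounds were in DMSO at 2% final, and 2% DMSO served as the control.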
Experiment [2] deals with Helicobacter pylori. Briefly: Antibacterial activity against Helicobacter pylori ARHp80 by CLSI M100-S13 method. Type of experiment: functional. Summed up: as §1
Experiment [3] addresses T1, Glutamate racemase (Helicobacter pylori (strain ATCC 700392 / 26695) (Campylobacterpylori)) (UniProt P56068).
T1 sequence (whole entry): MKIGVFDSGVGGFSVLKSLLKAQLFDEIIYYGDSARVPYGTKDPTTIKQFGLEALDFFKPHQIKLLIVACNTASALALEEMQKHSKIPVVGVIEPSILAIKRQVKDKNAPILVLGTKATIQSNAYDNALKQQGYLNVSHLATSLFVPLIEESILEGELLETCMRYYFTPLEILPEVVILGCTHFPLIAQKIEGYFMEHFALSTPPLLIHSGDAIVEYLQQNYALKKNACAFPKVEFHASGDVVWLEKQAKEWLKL
The experiment can be described thus: Inhibition of MurI in flaA mutant Helicobacter pylori Hp80.2 overexpressing MurI gene assessed as microbial growth inhibition by CLSI M100-S13 method. Put shortly: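 MIC against H. pylori Hp80.2, a strain built in the wild-type ARHp80 background by replacing flaA with a murI expression construct (pSM116) so that flaA-promoter-driven MurI is overexpressed, confirmed by PCR, sequencing and Western blot. The comparison strain is isogenic Hp80.1, which carries the empty construct. Compounds were dissolved in DMSO, 2% final, with 2% DMSO as control.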

Experiment [4] has as its system Helicobacter pylori. Briefly: Antibacterial activity against HefC-deficient Helicobacter pylori ARHp80 by CLSI M100-S13 method. Format: functional. Summed up: as §1
The subject of the next experiment is Escherichia coli. The experiment can be described thus: Antibacterial activity against Escherichia coli by CLSI M100-S13 method. Format: functional. Summed up: (§2)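 Broth MICs were run per CLSI guidelines. Compounds were dissolved in DMSO at 2% final concentration, and 2% DMSO alone served as the control.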
Another experiment concerns Staphylococcus aureus. Briefly: Antibacterial activity against Staphylococcus aureus by CLSI M100-S13 method. Format: functional. Put shortly: as §2
In the next experiment the test system is Streptococcus pneumoniae. The experiment can be described thus: Antibacterial activity against Streptococcus pneumoniae NCTC 7466 by CLSI M100-S13 method. Format: functional. Conditions: NCTC7466. Put shortly:
as §2

The test system of the next experiment is Enterococcus faecium. The experiment can be described thus: Antibacterial activity against Enterococcus faecium ATCC 19434 by CLSI M100-S13 method. Format: functional. Summed up:
as §2

For another experiment, the system named is Haemophilus influenzae. The experiment can be described thus: Antibacterial activity against Haemophilus influenzae ATCC 51907 by CLSI M100-S13 method. Type of experiment: functional. Summed up: as §2
The test system of another experiment is Moraxella catarrhalis. The experiment can be described thus: Antibacterial activity against Moraxella catarrhalis ATCC 43617 by CLSI M100-S13 method. Format: functional. Put shortly: as §2
Experiment [5] has as its system Helicobacter pylori. The experiment can be described thus: Induction of morphological changes in Helicobacter pylori by phase contrast microscopy. Format: functional, organism-based. Summed up: (§3)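 H. pylori was grown at 37°C in brucella broth with 5% fetal calf serum under microaerophilic gas (5% O2, 10% CO2, 85% N2), then examined for cell shape by phase-contrast microscopy.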

A further experiment deals with Bacteroides fragilis. The experiment can be described thus: Antibacterial activity against Bacteroides fragilis ATCC 25285 by CLSI M11-S13 broth microdilution method. Type of experiment: functional. Summed up:
(§4)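 Anaerobic MICs run by CLSI broth microdilution guidelines for Bacteroides fragilis. Compounds were dissolved in DMSO at 2% final in all wells, and 2% DMSO served as the solvent control.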
(In general: In broth dilution the organism is exposed to a series of concentrations in liquid medium.)

A further experiment has as its system Clostridioides difficile. Briefly: Antibacterial activity against Clostridium difficile clinical isolate by CLSI M100-S13 method. Format: functional. Summed up: as §4
A further experiment deals with Lactobacillus jensenii. The experiment can be described thus: Antibacterial activity against Lactobacillus jensenii clinical isolate by CLSI M100-S13 method. Type of experiment: functional.
The subject of another experiment is Fusobacterium mortiferum. Briefly: Antibacterial activity against Fusobacterium mortiferum clinical isolate by CLSI M100-S13 method. Format: functional. Put shortly: as §4
The test system of experiment [6] is Bacteroides thetaiotaomicron. Briefly: Antibacterial activity against Bacteroides thetaiotaomicron clinical isolate by CLSI M100-S13 method. Type of experiment: functional. Summed up: as §4
For experiment [7], the system named is Fusobacterium necrophorum. The experiment can be described thus: Antibacterial activity against Fusobacterium necrophorum clinical isolate by CLSI M100-S13 method. Format: functional. Summed up: as §4
In experiment [8] the test system is Prevotella melaninogenica. Briefly: Antibacterial activity against Prevotella melaninogenica clinical isolate by CLSI M100-S13 method. Type of experiment: functional. Summed up:
as §4

A further experiment relates to Campylobacter coli. The experiment can be described thus: Antibacterial activity against Campylobacter coli ATCC 33559 by CLSI M100-S13 method. Type of experiment: functional. Summed up: as §1
Another experiment deals with Campylobacter jejuni. The experiment can be described thus: Antibacterial activity against Campylobacter jejuni ATCC 33560 by CLSI M100-S13 method. Format: functional. Put shortly:
as §1

Experiment [9] concerns the target T1, Glutamate racemase (Helicobacter pylori (strain ATCC 700392 / 26695) (Campylobacterpylori)). The experiment can be described thus: Inhibition of MurI in Helicobacter pylori assessed as morphological change at 2 times MIC by phase contrast microscopy. Summed up:
as §3

SMILES strings stand for the structures. In brackets after ≈: the same amount, converted by molar mass. Activity calls are given as the source filed them. The calls are words filed in the database; no cut-off is given here.

Regarding `CC(C)Cn1c(=O)n(C)c(=O)c2c(-c3ccncc3)n(Cc3cccc4ccccc34)nc21`, the MIC in the experiment with Helicobacter pylori [1] was 4 µg/mL (≈ 9.1 µM); against Helicobacter pylori [2] it was 4 µg/mL (≈ 9.1 µM); in experiment [3], 8 µg/mL (≈ 18.2 µM); against Helicobacter pylori [4], 1 µg/mL (≈ 2.28 µM); with Escherichia coli, greater than 64 µg/mL; against Staphylococcus aureus, greater than 64 µg/mL. Besides, the MIC in the experiment on Streptococcus pneumoniae, with Enterococcus faecium, against Haemophilus influenzae and against Moraxella catarrhalis was greater than 64 µg/mL each time.
`CN(C)[C@@H]1C(O)=C(C(N)=O)C(=O)[C@@]2(O)C(O)=C3C(=O)c4c(O)cccc4[C@@](C)(O)[C@H]3C[C@@H]12` [TETRACYCLINE]: the MIC against Helicobacter pylori [1] came to 0.25 µg/mL (≈ 0.563 µM); against Helicobacter pylori [2], 0.13 µg/mL (≈ 0.293 µM); in [3], 0.13 µg/mL (≈ 0.293 µM); in the experiment with Helicobacter pylori [4] it was 0.015 µg/mL (≈ 0.0338 µM). Besides, in the experiment with Helicobacter pylori [5], the outcome was Active.
`Cn1cc([S+](C)[O-])cc1-c1c2c(=O)n(C)c(=O)n(CC3CC3)c2nn1Cc1ccnc2ccc(Cl)cc12` (configuration not stated): the MIC was 16 µg/mL (≈ 29.8 µM) against Helicobacter pylori [1]; 8 µg/mL (≈ 14.9 µM) against Helicobacter pylori [2]; 16 µg/mL (≈ 29.8 µM) in experiment [3]; 0.25 µg/mL (≈ 0.466 µM) against Helicobacter pylori [4]; greater than 64 µg/mL in the experiment with Escherichia coli; greater than 64 µg/mL with Staphylococcus aureus. The MIC in the experiment on Streptococcus pneumoniae, against Enterococcus faecium, with Haemophilus influenzae and in the experiment with Moraxella catarrhalis was greater than 64 µg/mL each time.
For `CONC(=O)c1cc(-c2c3c(=O)n(C)c(=O)n(CC4CC4)c3nn2Cc2c[nH]c3ccc(C)cc23)n(C)c1`, the MIC is 16 µg/mL (≈ 31 µM) in the experiment on Helicobacter pylori [1]; 16 µg/mL (≈ 31 µM) with Helicobacter pylori [2]; 0.25 µg/mL (≈ 0.485 µM) with Helicobacter pylori [4]; greater than 64 µg/mL in the experiment on Escherichia coli; greater than 64 µg/mL with Staphylococcus aureus; greater than 32 µg/mL with Streptococcus pneumoniae. Further, the MIC against Enterococcus faecium, in the experiment with Haemophilus influenzae and against Moraxella catarrhalis was greater than 32 µg/mL throughout.
`Cn1cc(C#N)cc1-c1c2c(=O)n(C)c(=O)n(CC3CC3)c2nn1Cc1ccnc2ccc(Cl)cc12`: the MIC is 1 µg/mL (≈ 2 µM) against Helicobacter pylori [1]; 0.5 µg/mL (≈ 1 µM) in the experiment on Helicobacter pylori [2]; 4 µg/mL (≈ 8 µM) in experiment [3]; 0.25 µg/mL (≈ 0.5 µM) against Helicobacter pylori [4]; greater than 64 µg/mL with Escherichia coli; greater than 64 µg/mL in the experiment on Staphylococcus aureus. Further, the MIC (with Bacteroides fragilis; with Clostridioides difficile; in the experiment with Lactobacillus jensenii; with Fusobacterium mortiferum; in experiment [6]; in experiment [7]) was greater than 64 µg/mL throughout. Further, the MIC (in experiment [8]; in the experiment on Campylobacter coli; against Campylobacter jejuni) was greater than 64 µg/mL in each case. Also, in experiment [9], the Activity entry was “Non-toxic”.
Regarding `C#CCn1c(=O)c2c(-c3cc(C#N)cn3C)n(Cc3cc(C#N)nc4ccc(Cl)cc34)nc2n(CC2CC2)c1=O`, the MIC in the experiment on Helicobacter pylori [1] was 2 µg/mL (≈ 3.64 µM); against Helicobacter pylori [2], 1 µg/mL (≈ 1.82 µM); in experiment [3], greater than 64 µg/mL; in the experiment on Helicobacter pylori [4], 0.5 µg/mL (≈ 0.911 µM); against Escherichia coli, greater than 64 µg/mL; against Staphylococcus aureus, greater than 64 µg/mL.
In the case of `C#CCn1c(=O)c2c(-c3cncn3C)n(Cc3ccnc4ccc(Cl)cc34)nc2n(CC2CC2)c1=O`, the MIC with Helicobacter pylori [1] was 2 µg/mL (≈ 4 µM); in the experiment with Helicobacter pylori [2], 1 µg/mL (≈ 2 µM); in experiment [3], 8 µg/mL (≈ 16 µM); in the experiment on Helicobacter pylori [4], 0.25 µg/mL (≈ 0.5 µM); against Escherichia coli, greater than 64 µg/mL; against Staphylococcus aureus it was greater than 64 µg/mL.
